Legend:
[1] = biological target: Phosphatidylinositol 4,5-bisphosphate 3-kinase catalytic subunit gamma isoform (Homo sapiens, UniProt P48736); assay: Inhibition of human full length p110gamma using PIP2 as substrate after 30 mins in presence of ATP at 2xKm concentration by TR-FRET assay
[2] = Ocular toxicity in Beagle dog assessed as irreversible damage by measuring decrease in electroretinography response at 10 to 100 mg/kg/day administered for 7 days measured on day 6 by ERG and OCT analysis; format: organism-based, Canis lupus familiaris; conditions: in vivo, 168 h
[3] = Dissociation constant, acidic pKa of compound; format: physicochemical
[4] = Oral bioavailability in Sprague-Dawley rat at 5 mg/kg dosed via gavage after 24 hrs by ESI-LC/MS/MS analysis; format: ADME, organism-based; conditions: in vivo
[5] = Ocular toxicity in Beagle dog assessed as irreversible damage by measuring dilated pupils at 10 to 40 mg/kg/day administered for 7 days and measured from day 4 to day 7; format: organism-based, Canis lupus familiaris; conditions: in vivo, 168 h
[6] = Terminal half life in rhesus monkey at 1 mg/kg administered as iv infusion for 30 mins and measured after 24 hrs by ESI-LC/MS/MS analysis; format: ADME, organism-based, Macaca mulatta; conditions: in vivo, read-out: beta t1/2 (converted)
[7] = Apparent permeability across apical to basolateral side in human Caco2 cells at 10 uM after 1 to 2 hrs by LC/MS/MS analysis; format: ADME, cell-based; conditions: Caco-2
[8] = Terminal half life in Sprague-Dawley rat at 1 mg/kg administered as iv infusion for 30 mins and measured after 24 hrs by ESI-LC/MS/MS analysis; format: ADME, organism-based; conditions: in vivo, read-out: beta t1/2 (converted)
[9] = MRT in Beagle dog at 1 mg/kg administered as iv infusion for 30 mins and measured after 24 hrs by ESI-LC/MS/MS analysis; format: ADME, organism-based, Canis lupus familiaris; conditions: in vivo
[10] = Ocular toxicity in Beagle dog assessed as irreversible damage by measuring retinal detachment at 10 to 100 mg/kg/day administered for 7 days by microscopic analysis; format: organism-based, Canis lupus familiaris; conditions: in vivo, 168 h
[11] = Protein binding in Beagle dog plasma at 1 mg/kg administered as iv infusion for 30 mins and measured after 24 hrs by ESI-LC/MS/MS analysis; format: ADME, organism-based, Canis lupus familiaris; conditions: read-out: PPB (converted)
[12] = Clearance in cynomolgus monkey at 1 mg/kg administered as iv infusion for 30 mins and measured after 24 hrs by ESI-LC/MS/MS analysis; format: ADME, organism-based, Macaca fascicularis; conditions: in vivo
[13] = biological target: T1, Phosphatidylinositol 4,5-bisphosphate 3-kinase catalytic subunit beta isoform (Homo sapiens, UniProt P42338); assay: Inhibition of PI3Kbeta in PTEN-deficient human PC3 cells assessed as reduction in AKT phosphorylation at Ser473 residue after 2 hrs by mesoscale assay; format: cell-based, PC-3
In short: (§1)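 Cellular readout: pAKT1 Ser473 normalized to total AKT1, expressed as units pAKT1 Ser473 per nanogram total AKT1; cells treated under serum-free conditions.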

[14] = Protein binding in rhesus monkey plasma at 1 mg/kg administered as iv infusion for 30 mins and measured after 24 hrs by ESI-LC/MS/MS analysis; format: ADME, organism-based, Macaca mulatta; conditions: read-out: PPB (converted)
[15] = MRT in cynomolgus monkey at 1 mg/kg administered as iv infusion for 30 mins and measured after 24 hrs by ESI-LC/MS/MS analysis; format: ADME, organism-based, Macaca fascicularis; conditions: in vivo
[16] = Clearance in human hepatocytes at 1 uM measured up to 250 mins by UHPLC-HRMS analysis; format: ADME, cell-based, Hepatocyte
[17] = Protein binding in Sprague-Dawley rat plasma at 1 mg/kg administered as iv infusion for 30 mins and measured after 24 hrs by ESI-LC/MS/MS analysis; format: ADME, organism-based; conditions: read-out: PPB (converted)
[18] = Protein binding in cynomolgus monkey plasma at 1 mg/kg administered as iv infusion for 30 mins and measured after 24 hrs by ESI-LC/MS/MS analysis; format: ADME, organism-based, Macaca fascicularis; conditions: read-out: PPB (converted)
[19] = Apparent permeability across basolateral to apical side in human Caco2 cells at 10 uM after 1 to 2 hrs by LC/MS/MS analysis; format: ADME, cell-based; conditions: Caco-2
Cytochrome P450 3A4 = Cytochrome P450 3A4 (Homo sapiens, UniProt P08684); assay: Inhibition of human CYP3A4; format: ADME
[20] = Clearance in Sprague-Dawley rat at 1 mg/kg administered as iv infusion for 30 mins and measured after 24 hrs by ESI-LC/MS/MS analysis; format: ADME, organism-based; conditions: in vivo
[21] = Ocular toxicity in Beagle dog assessed as irreversible damage by measuring red conjuctiva at 10 to 40 mg/kg/day administered for 7 days and measured from day 4 to day 7; format: organism-based, Canis lupus familiaris; conditions: in vivo, 168 h
[22] = Ocular toxicity in Beagle dog assessed as irreversible damage by measuring ocular discharge at 10 to 40 mg/kg/day administered for 7 days and measured from day 4 to day 7; format: organism-based, Canis lupus familiaris; conditions: in vivo, 168 h
[23] = Oral bioavailability in cynomolgus monkey at 5 mg/kg dosed via gavage after 24 hrs by ESI-LC/MS/MS analysis; format: ADME, organism-based, Macaca fascicularis; conditions: in vivo
[24] = Clearance in rhesus monkey at 1 mg/kg administered as iv infusion for 30 mins and measured after 24 hrs by ESI-LC/MS/MS analysis; format: ADME, organism-based, Macaca mulatta; conditions: in vivo
[25] = Volume of distribution at steady state in rhesus monkey at 1 mg/kg administered as iv infusion for 30 mins and measured after 24 hrs by ESI-LC/MS/MS analysis; format: ADME, organism-based, Macaca mulatta; conditions: in vivo, read-out: Vdss
[26] = biological target: T1, Phosphatidylinositol 4,5-bisphosphate 3-kinase catalytic subunit beta isoform; assay: Inhibition of PI3Kbeta in PTEN-deficient human ZR-75-1 cells assessed as reduction in AKT phosphorylation at Ser473 residue after 2 hrs by mesoscale assay; format: cell-based; in short: as §1
[27] = Volume of distribution at steady state in Beagle dog at 1 mg/kg administered as iv infusion for 30 mins and measured after 24 hrs by ESI-LC/MS/MS analysis; format: ADME, organism-based, Canis lupus familiaris; conditions: in vivo, read-out: Vdss
[28] = Clearance in Beagle dog at 1 mg/kg administered as iv infusion for 30 mins and measured after 24 hrs by ESI-LC/MS/MS analysis; format: ADME, organism-based, Canis lupus familiaris; conditions: in vivo
[29] = biological target: T1, Phosphatidylinositol 4,5-bisphosphate 3-kinase catalytic subunit beta isoform; assay: Inhibition of PI3Kbeta in PTEN-deficient human LNCaP C4-2 cells assessed as reduction in AKT phosphorylation at Ser473 residue after 2 hrs by mesoscale assay; format: cell-based; in short: as §1
[30] = Ocular toxicity in Beagle dog assessed as irreversible damage by measuring retinal necrosis at 10 to 100 mg/kg/day administered for 7 days by microscopic analysis; format: organism-based, Canis lupus familiaris; conditions: in vivo, 168 h
[31] = Terminal half life in Beagle dog at 1 mg/kg administered as iv infusion for 30 mins and measured after 24 hrs by ESI-LC/MS/MS analysis; format: ADME, organism-based, Canis lupus familiaris; conditions: in vivo, read-out: beta t1/2 (converted)
[32] = MRT in Sprague-Dawley rat at 1 mg/kg administered as iv infusion for 30 mins and measured after 24 hrs by ESI-LC/MS/MS analysis; format: ADME, organism-based; conditions: in vivo
[33] = Ocular toxicity in Beagle dog assessed as irreversible damage by measuring retinal degeneration at 10 to 100 mg/kg/day administered for 7 days by microscopic analysis; format: organism-based, Canis lupus familiaris; conditions: in vivo, 168 h
[34] = biological target: T1, Phosphatidylinositol 4,5-bisphosphate 3-kinase catalytic subunit beta isoform; assay: Inhibition of PI3Kbeta in PTEN-deficient human LNCAP cells assessed as reduction in AKT phosphorylation at Ser473 residue after 2 hrs by mesoscale assay; format: cell-based; in short: as §1
[35] = Volume of distribution at steady state in cynomolgus monkey at 1 mg/kg administered as iv infusion for 30 mins and measured after 24 hrs by ESI-LC/MS/MS analysis; format: ADME, organism-based, Macaca fascicularis; conditions: in vivo, read-out: Vdss

T1 sequence (P42338 whole entry, canonical isoform): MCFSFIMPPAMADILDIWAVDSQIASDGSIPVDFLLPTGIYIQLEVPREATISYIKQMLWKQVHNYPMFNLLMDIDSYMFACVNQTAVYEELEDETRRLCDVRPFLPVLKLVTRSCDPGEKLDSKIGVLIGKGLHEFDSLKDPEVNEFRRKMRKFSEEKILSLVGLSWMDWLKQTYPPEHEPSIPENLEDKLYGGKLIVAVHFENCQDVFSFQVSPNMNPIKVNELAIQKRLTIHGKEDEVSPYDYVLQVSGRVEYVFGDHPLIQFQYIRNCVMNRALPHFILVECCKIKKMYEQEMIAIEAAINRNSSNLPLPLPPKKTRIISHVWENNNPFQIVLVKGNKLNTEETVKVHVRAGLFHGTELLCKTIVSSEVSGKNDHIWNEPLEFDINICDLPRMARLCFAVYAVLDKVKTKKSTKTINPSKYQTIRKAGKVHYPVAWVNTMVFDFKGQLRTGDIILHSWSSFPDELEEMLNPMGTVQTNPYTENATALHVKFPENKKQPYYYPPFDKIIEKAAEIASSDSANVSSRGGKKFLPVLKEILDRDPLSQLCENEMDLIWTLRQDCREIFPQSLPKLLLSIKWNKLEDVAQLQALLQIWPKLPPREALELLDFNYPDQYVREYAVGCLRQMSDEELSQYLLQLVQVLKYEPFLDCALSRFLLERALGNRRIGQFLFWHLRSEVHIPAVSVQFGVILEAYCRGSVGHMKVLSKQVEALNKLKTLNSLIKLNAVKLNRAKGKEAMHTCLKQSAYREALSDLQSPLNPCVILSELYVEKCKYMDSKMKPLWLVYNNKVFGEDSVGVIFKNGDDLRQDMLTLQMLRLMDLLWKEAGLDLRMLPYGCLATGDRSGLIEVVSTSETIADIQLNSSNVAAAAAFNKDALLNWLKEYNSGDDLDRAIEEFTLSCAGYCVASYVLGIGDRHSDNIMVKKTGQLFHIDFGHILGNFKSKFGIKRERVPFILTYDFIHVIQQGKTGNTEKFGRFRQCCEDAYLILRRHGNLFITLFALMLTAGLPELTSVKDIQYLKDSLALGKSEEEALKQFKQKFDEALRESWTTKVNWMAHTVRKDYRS
Chain of Cytochrome P450 3A4 (P08684 whole entry, the tested form may be a part): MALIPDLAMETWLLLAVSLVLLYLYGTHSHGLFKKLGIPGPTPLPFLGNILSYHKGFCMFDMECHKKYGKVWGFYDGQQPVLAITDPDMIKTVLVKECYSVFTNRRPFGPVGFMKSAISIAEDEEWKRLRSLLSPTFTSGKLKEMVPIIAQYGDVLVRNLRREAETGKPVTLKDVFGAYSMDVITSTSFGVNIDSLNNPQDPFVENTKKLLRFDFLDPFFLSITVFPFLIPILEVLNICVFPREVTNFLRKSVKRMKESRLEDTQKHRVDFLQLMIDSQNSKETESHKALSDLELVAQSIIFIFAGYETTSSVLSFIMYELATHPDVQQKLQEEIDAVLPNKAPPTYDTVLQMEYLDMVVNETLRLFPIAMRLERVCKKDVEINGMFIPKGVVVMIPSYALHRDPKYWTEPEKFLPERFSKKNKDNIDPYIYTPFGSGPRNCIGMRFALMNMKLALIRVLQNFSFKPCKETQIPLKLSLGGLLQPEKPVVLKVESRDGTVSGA
Chain of Phosphatidylinositol 4,5-bisphosphate 3-kinase catalytic subunit gamma isoform (P48736 whole entry, canonical isoform): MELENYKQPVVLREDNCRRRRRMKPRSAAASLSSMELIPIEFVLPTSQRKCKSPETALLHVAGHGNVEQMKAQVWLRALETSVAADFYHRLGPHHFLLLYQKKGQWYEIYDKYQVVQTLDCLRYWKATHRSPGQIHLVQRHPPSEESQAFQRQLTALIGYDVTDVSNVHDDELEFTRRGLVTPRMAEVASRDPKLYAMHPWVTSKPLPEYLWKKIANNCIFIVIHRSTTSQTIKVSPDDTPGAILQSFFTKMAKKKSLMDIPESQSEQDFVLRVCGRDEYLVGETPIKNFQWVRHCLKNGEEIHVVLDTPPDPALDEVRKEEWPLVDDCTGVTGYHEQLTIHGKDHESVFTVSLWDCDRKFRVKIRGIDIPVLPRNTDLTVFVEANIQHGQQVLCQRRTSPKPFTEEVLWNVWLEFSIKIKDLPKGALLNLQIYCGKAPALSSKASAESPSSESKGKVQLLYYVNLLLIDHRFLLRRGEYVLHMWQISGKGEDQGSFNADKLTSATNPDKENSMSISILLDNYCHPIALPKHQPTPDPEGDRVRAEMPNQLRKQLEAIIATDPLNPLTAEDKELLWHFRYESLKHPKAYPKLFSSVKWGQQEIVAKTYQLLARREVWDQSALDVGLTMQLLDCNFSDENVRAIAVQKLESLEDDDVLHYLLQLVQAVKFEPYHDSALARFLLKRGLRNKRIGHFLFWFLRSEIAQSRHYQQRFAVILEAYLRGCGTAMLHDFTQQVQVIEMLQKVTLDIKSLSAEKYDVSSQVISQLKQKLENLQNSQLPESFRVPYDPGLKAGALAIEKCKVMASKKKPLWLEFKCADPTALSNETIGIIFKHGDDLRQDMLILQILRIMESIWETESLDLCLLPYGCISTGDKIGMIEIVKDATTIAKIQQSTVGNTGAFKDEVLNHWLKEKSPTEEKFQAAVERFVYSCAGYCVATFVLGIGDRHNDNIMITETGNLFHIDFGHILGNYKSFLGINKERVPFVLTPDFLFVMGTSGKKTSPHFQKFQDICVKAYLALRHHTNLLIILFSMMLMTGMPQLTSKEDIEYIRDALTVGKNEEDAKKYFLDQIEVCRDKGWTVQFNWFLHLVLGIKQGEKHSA

Cc1nc2c(-c3nnc[nH]3)cc(-c3ccnc(C#N)c3)cc2n1-c1ccnc2c(F)ccc(F)c12
IC50 [1]: 6610 nM | Activity [2]: Toxic | pKa [3]: < 1 | bioavailability [4]: 53% | Activity [5]: Toxic | half-life [6]: 4.4 h | Papp A→B at 10 µM [7]: 22 ×10⁻⁶ cm/s | half-life [8]: 1.2 h | MRT [9]: 7.3 h | Activity [10]: Toxic | fraction unbound at 24 h [11]: 0.14 | clearance [12]: 4.17 mL/min/kg | EC50 [13]: 12 nM | fraction unbound at 24 h [14]: 0.19 | MRT [15]: 5.2 h | CLH at 1 µM [16]: 3.17 mL/min/kg | CLH ([16]; 250 min, 1 µM): 3 mL/min/kg | fraction unbound at 24 h [17]: 0.16 | fraction unbound at 24 h [18]: 0.16 | Papp B→A at 10 µM [19]: 32 ×10⁻⁶ cm/s | IC50 (Cytochrome P450 3A4): 24000 nM | clearance [20]: 32.8 mL/min/kg | Activity [21]: Toxic | Activity [22]: Toxic | bioavailability [23]: 35% | clearance [24]: 7.83 mL/min/kg | Vd [25]: 2.6 L/kg | EC50 [26]: 5 nM | Vd [27]: 2.5 L/kg | clearance [28]: 5.67 mL/min/kg | EC50 [29]: 24 nM | Activity [30]: Toxic | half-life [31]: 5.5 h | MRT [32]: 1.3 h | Activity [33]: Toxic | EC50 [34]: 31 nM | Vd [35]: 1.3 L/kg
